The target of data set [1] is T1, Amyloid-beta precursor protein (Homo sapiens, UniProt P05067). Kind of data set: Binding affinity to Amyloid beta (1 to 42) aggregates (unknown origin) assessed as fluorescent intensities measured after 30 mins by fluorescence spectrometry. In outline:
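P14 (320 nM final, in EtOH) incubated 30 min at room temperature with 0, 2, 4, 6 or 8 μM Aβ42 aggregates. Aggregates were made by shaking 50 μM Aβ42 in 10 mM PBS pH 7.4 at 100 rpm, 37 °C, 24 h. Emission spectra recorded at 600–800 nm with excitation at 589 nm.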

A short description of data set [2]: Solubility of the compound in water. It is filed as physicochemical. To be noted: buffer.
The subject of a further data set is Cerebral cortex. Kind of data set: In vivo binding affinity Amyloid beta deposits in APPswe/PSEN1dE9, APP/PS1 double transgenic mouse cerebral cortex assessed as red fluorescent spot. It is filed as functional, organism-based. In outline:
(§1)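 Frozen brain sections from perfused 12-month male APP/PS1 mice or wild-type mice. Sections were stained with ThS (10 mg mL-1), washed 3 times with 50% ethanol, then incubated with 100 μM compound for 20 min at room temperature. Confocal imaging: compound Ex 638/Em 650–700 nm, ThS Ex 488/Em 500–550 nm. n = 3.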

The test system of another data set is Hippocampus. Kind of data set: In vivo binding affinity Amyloid beta deposits in APPswe/PSEN1dE9, APP/PS1 double transgenic mouse hippocampus assessed as red fluorescent spot. It is filed as functional, organism-based. In short, it runs like this:
as §1

For the next data set, the system named is Brain. Kind of data set: In vivo binding affinity Amyloid beta deposits in wild type mouse brain by fluorescence staining assay. Format: functional, organism-based. In outline:
as §1

The subject of data set [3] is Mus musculus. Kind of data set: In vivo binding affinity Amyloid beta deposits in APP/PS1 transgenic mouse assessed as Increase in fluorescence intensity at 2 mg/kg, iv measured after 5 mins by IVIS Spectrum imaging based assay relative to wild type. It is filed as functional, organism-based. In short, it runs like this: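 APP/PS1 and wild-type mice, 12 months old, heads shaved and anaesthetized with 1.5% isoflurane. Injected intravenously with 2 mg kg-1 in DMSO:Cremophor EL:0.9% saline = 5:10:85. Brain fluorescence was acquired sequentially by IVIS, with circular ROI analysis at 5 min. Ex 570 nm, Em Cy5.5. n = 3.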

The target of data set [4] is T1, Amyloid-beta precursor protein. Kind of data set: Inhibition of amyloid beta 42 (unknown origin) aggregation assessed as fluorescence intensity at 0.1 equivalents measured for 24 hrs by ThT fluorescence assay. In short, it runs like this:
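Aβ42 monomer (50 μM) incubated 24 h at 37 °C with or without compound. ThT was then added from a 15 mM solution in 50 mM glycine-NaOH, and fluorescence read at Ex 425/Em 490 nm. n = 4; mean ± SD.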

The target is the same in data set [5]. In words: Inhibition of amyloid beta 42 (unknown origin) aggregation assessed as reduction in amyloid fibrils density at 50 uM measured after 24 hrs incubation by transmission electron microscopy (TEM). In outline:
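Aβ42 (50 μM in water) mixed 1:1 with water or 100 μM compound, then shaken at 100 rpm, 37 °C, 24 h. Samples were adsorbed on carbon-coated copper grids, negatively stained with 7.5% uranium formate and imaged by TEM at 120 kV.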

Data set [6] relates to Cortical neurone. In words: Neuroprotective effect against Amyloid-beta induced Sprague-Dawley rat primary cortical neurons assessed as cell viability after 9 days of pretreatment with Amyloid-beta followed by incubated with 1 uM compound for 24 hrs by MTT assay. Format: functional, cell-based. To be noted: time 9.0 day. In short, it runs like this: (§2)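 Primary cortical neurons from newborn SD rat pups, cultured in neurobasal/B27 at 37 °C and used at day 9. Cells were exposed for 24 h to Aβ42 (1 μM final) premixed with compound at 0, 0.1, 0.25, 0.5, 1 or 5 μM final. MTT was then added for 4 h, formazan dissolved in DMSO and absorbance read at 490 nm. n = 3; mean ± SD.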

The subject of data set [7] is Cortical neurone. In words: Neuroprotective effect against Amyloid-beta induced Sprague-Dawley rat primary cortical neurons assessed as cell viability after 9 days of pretreatment with Amyloid-beta followed by incubated with 5 uM compound for 24 hrs by MTT assay. It is filed as functional, cell-based. As to conditions: time 9.0 day. In outline: as §2
Data set [8] deals with Cortical neurone. In words: Neuroprotective effect against Amyloid-beta induced Sprague-Dawley rat primary cortical neurons assessed as reversal of Amyloid beta-induced loss of MAP2 fluorescence signal at 1 uM by immunofluorescence staining based assay. Format: functional, cell-based. In outline:
(§3)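 Primary rat cortical neurons exposed to Aβ42 with or without compound. Cells were fixed in 4% PFA and blocked with 3% BSA/0.01% Triton X-100 for 1 h. Staining was anti-MAP2 (1:200) overnight at 4 °C, then Alexa Fluor 488 secondary (1:500) for 1 h, with DAPI nuclear counterstain. MAP2 fluorescence was quantified. n = 3.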

Data set [9] relates to Cortical neurone. In words: Neuroprotective effect against Amyloid-beta induced Sprague-Dawley rat primary cortical neurons assessed as reversal of Amyloid beta-induced loss of MAP2/DAPI fluorescence signal at 1 uM by immunofluorescence staining based assay. It is filed as functional, cell-based. In outline: as §3
Data set [10] relates to Cortical neurone. Kind of data set: Cytotoxicity against Sprague-Dawley rat primary cortical neurons assessed as cell viability at 0.1 to 5 uM measured after 24 hrs by MTT assay. It is filed as toxicity, cell-based. As to conditions: dose 0.1-5 µM. A general note: Tetrazolium dyes change colour on reduction, which living cells bring about.
The species entered for data set [11] is Mus musculus. Kind of data set: Anti-alzheimer activity against 12 month old APP/PS1 transgenic mouse model assessed as decrease in amyloid beta plaques in brain cortex region treated continuously and measured after 3 months by ThS staining based immunofluorescence assay relative to control. Format: functional, organism-based. In short, it runs like this: (§4)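 APP/PS1 mice dosed orally from 9 months of age for three months with 10 mg kg-1 in PEG400:HS15:0.9% saline = 25:15:60, or with vehicle alone. Wild-type mice were treated in parallel. ThS-stained plaques were counted by confocal imaging of hippocampus and cortex sections at 12 months. n = 3.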

For data set [12], the species on record is Mus musculus. In words: Anti-alzheimer activity against 12 month old APP/PS1 transgenic mouse model assessed as decrease in amyloid beta plaques in brain hippocampus region treated continuously and measured after 3 months by ThS staining based immunofluorescence assay relative to control. Format: functional, organism-based. In short, it runs like this:
as §4

Data set [13] is filed under the species Mus musculus. In words: Antialzheimer activity in 12 month old APP/PS1 transgenic cognitive impairment mouse model assessed as reduction in error time in passage water maze treated continuously and measured after 3 months by passage water maze test. Format: functional, organism-based. In short, it runs like this: (§5)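 APP/PS1 mice and wild-type littermates given oral 10 mg kg-1 (PEG400:HS15:0.9% saline = 25:15:60) or vehicle from 9 to 12 months. Tested in an 80 × 50 cm passage water maze with one correct path. Training was 1-min free swims, with guidance to the platform on failure. After 4 trainings, wrong-path errors and latency to the platform were recorded. n = 6-10.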

For data set [14], the species on record is Mus musculus. Kind of data set: Antialzheimer activity in 12 month old APP/PS1 transgenic cognitive impairment mouse model assessed as shortening of latencies to reaching platform treated continuously and measured after 3 months by water maze test. Format: functional, organism-based. In outline: as §5
The test system of data set [15] is Mus musculus. In words: Anti-alzheimer activity against 5 month old 5 x FAD mouse assessed as average radiation efficiency at 30 mg/kg, po treated for 1 month. Format: functional. As to conditions: time 1 months, 730 h. In short, it runs like this:
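5×FAD and wild-type mice imaged by IVIS after a single intravenous injection of 2.0 mg kg-1. Imaging was done at 5 months, and again at 6 months after one month of oral treatment (30 mg kg-1) or vehicle. Ex 570 nm, Em 640 nm. Read-out is average radiation efficiency. n = 3 at 5 months, n = 4 at 6 months; mean ± SD.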

The species entered for data set [16] is Mus musculus. Kind of data set: Anti-alzheimer activity against transgenic mouse model assessed as decrease in amyloid beta plaques in brain hippocampus region treated continuously and measured after 3 months by ThS staining based immunofluorescence assay relative to control.
For data set [17], the target named is T1, Amyloid-beta precursor protein. In words: Binding affinity to Amyloid beta (1 to 42) aggregates (unknown origin). In short, it runs like this: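 Fluorescence titration in which P14 (0–200 nM, in EtOH) was incubated with 5 μM Aβ42 aggregates for 30 min at room temperature. Read in a quartz cuvette at Ex 589 nm, Em 620 nm. Kd was obtained by nonlinear regression, one-site binding. n = 3; mean ± SD.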

SMILES strings stand for the structures. Activity calls are given as the source filed them. No cut-off for these calls is given here.

T1 sequence (P05067 whole entry): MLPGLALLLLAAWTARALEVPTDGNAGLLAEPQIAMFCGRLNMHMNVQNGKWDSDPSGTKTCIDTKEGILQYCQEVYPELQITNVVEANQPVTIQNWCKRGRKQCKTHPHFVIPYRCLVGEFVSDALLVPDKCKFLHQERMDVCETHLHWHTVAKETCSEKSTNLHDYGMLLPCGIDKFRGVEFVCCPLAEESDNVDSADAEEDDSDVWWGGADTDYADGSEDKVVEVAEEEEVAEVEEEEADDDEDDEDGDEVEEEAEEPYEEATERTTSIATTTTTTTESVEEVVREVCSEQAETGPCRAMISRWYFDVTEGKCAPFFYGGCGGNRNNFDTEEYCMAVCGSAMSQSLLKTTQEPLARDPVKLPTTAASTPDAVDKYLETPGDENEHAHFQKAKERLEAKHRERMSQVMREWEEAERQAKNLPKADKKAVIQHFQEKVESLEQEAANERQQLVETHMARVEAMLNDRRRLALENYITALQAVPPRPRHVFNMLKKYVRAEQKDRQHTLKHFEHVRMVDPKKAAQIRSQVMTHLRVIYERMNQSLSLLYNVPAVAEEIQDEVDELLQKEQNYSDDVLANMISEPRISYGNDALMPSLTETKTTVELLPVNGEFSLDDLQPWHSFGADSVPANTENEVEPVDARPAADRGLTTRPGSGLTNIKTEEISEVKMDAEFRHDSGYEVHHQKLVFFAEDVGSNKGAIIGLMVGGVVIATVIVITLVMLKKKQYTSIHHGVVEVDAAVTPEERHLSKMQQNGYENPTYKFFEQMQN

As for `CC1=CC(C)=[N+]2C1=C(CCCO)c1c(C)cc(/C=C/c3cnc(N(C)C)s3)n1[B-]2(F)F`, the Kd in data set [1] was 78.1 nM. In addition, in [2], the solubility result is reported as “Soluble”. Besides, the outcome with Cerebral cortex, with Hippocampus, in the data set with Mus musculus [3], in the data set with Cortical neurone [6], in the data set with Cortical neurone [7] and in the data set with Cortical neurone [8] was Active. In addition, the result in the data set on Cortical neurone [9], in the data set filed under Mus musculus [11], in the data set filed under Mus musculus [12], in the data set filed under Mus musculus [13], in the data set filed under Mus musculus [14] and in the data set filed under Mus musculus [16] was Active. In addition, the result with Brain was inactive. In addition, in [4], the inhibition result was “Dose-Dependent Effect”. In addition, the inhibition entry in [5] is “Active”. In addition, the figures for the Activity entry in the data set on Cortical neurone [10] and with Mus musculus [15] were “Non-Toxic” and 5.2 10^8(p/s/cm^2/sr)/(uW/cm^2), respectively.
As to `CC1=CC(C)=[N+]2C1=C(CCCN1CCNc3ccccc31)c1c(C)cc(/C=C/c3ccc(N(C)C)s3)n1[B-]2(F)F`, the dissociation constant Kd in data set [1] was found to be 27 nM.
In [17], `Cc1cc(/C=C/c2ccc(N(C)C)s2)n2c1C=C1C=CC=[N+]1[B-]2(F)F` had a dissociation constant (Kd) of 55 nM.

What is called Kd is the equilibrium constant for the complex coming apart.
